Converted amounts (≈) assume the structure as drawn.
Legend:
Streptococcus [1] = experiment: In vitro antimicrobial activity against aerobic bacteria Streptococcus D 9960; format: functional
Mus musculus [2] = experiment: Peripheral plasma levels in mice after oral administration of 100 mg/kg dose for 1 hr; format: functional, organism-based; set-up: dose 100 mg/kg
Method in brief: (§1)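 Mice were given the compound orally and sampled for peripheral plasma at each time point. Plasma was assayed microbiologically against Micrococcus luteus seeded in Antibiotic Medium 1. Inhibition zone sizes were read, and concentrations were calculated from each compound's own standard curve. Each value is the mean of five mice per time point.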

Staphylococcus aureus [3] = experiment: In vitro antimicrobial activity against Staphylococcus aureus X1; format: functional
[4] = test system: Prevotella melaninogenica; experiment: In vitro antimicrobial activity against anaerobic bacteria bacteroides melaninogenicus 1856,; format: functional
Haemophilus influenzae [5] = experiment: In vitro antimicrobial activity against aerobic bacteria Haemophilus influenzae 465; format: functional
Haemophilus influenzae [6] = experiment: In vitro antimicrobial activity against aerobic bacteria Haemophilus influenzae MX366,; format: functional
Chlamydia trachomatis = experiment: In vitro antimicrobial activity against chlamydia trachomatis.; format: functional
Mus musculus [7] = experiment: Peripheral plasma levels in mice after oral administration of 50 mg/kg dose for 0.5 hr; format: functional, organism-based; set-up: dose 50 mg/kg; method in brief: as §1
Mus musculus [8] = experiment: Peripheral plasma levels in mice after oral administration of 50 mg/kg dose for 0.25 hr; format: functional, organism-based; set-up: dose 50 mg/kg; method in brief: as §1
Streptococcus [9] = experiment: In vitro antimicrobial activity against aerobic bacteria Streptococcus B 5; format: functional
Streptococcus pneumoniae [10] = experiment: In vitro antimicrobial activity against aerobic bacteria Streptococcus pneumoniae B1-438; format: functional, streptococcus pneum
Cutibacterium acnes = experiment: In vitro antimicrobial activity against anaerobic bacteria propionibacterium acnes 79; format: functional
Staphylococcus aureus [11] = experiment: In vitro antimicrobial activity against aerobic bacteria Staphylococcus aureus 513E; format: functional
Streptococcus [12] = experiment: In vitro antimicrobial activity against aerobic bacteria Streptococcus B 14; format: functional
[13] = In vitro antimicrobial activity against anaerobic bacteria peptostreptococcus intermedius 1264; format: functional
[14] = test system: Bacteroides thetaiotaomicron; experiment: In vitro antimicrobial activity against anaerobic bacteria bacteroides thetaiotaomicron 1438; format: functional
Anaerococcus prevotii = experiment: In vitro antimicrobial activity against anaerobic bacteria peptococcus prevoti 1281; format: functional
Clostridium perfringens = experiment: In vitro antimicrobial activity against anaerobic bacteria clostridium perfringens 81,; format: functional
Bacteroides fragilis [15] = experiment: In vitro antimicrobial activity against anaerobic bacteria bacteroides fragilis 1877; format: functional
[16] = test system: Staphylococcus epidermidis; experiment: In vitro antimicrobial activity against aerobic bacteria Streptococcus epi 222; format: functional
[17] = test system: Staphylococcus epidermidis; experiment: In vitro antimicrobial activity against aerobic bacteria Streptococcus epi 270; format: functional
Mus musculus [18] = experiment: Peripheral plasma levels in mice after oral administration of 100 mg/kg dose for 0.5 hr; format: functional, organism-based; set-up: dose 100 mg/kg; method in brief: as §1
Mus musculus [19] = experiment: Peripheral plasma levels in mice after oral administration of 50 mg/kg dose for 2 hr; format: functional, organism-based; set-up: dose 50 mg/kg; method in brief: as §1
Collinsella aerofaciens = experiment: In vitro antimicrobial activity against anaerobic bacteria aerofaciens 1235; format: functional
Mus musculus [20] = experiment: Peripheral plasma levels in mice after oral administration of 100 mg/kg dose for 0.25 hr; format: functional, organism-based; set-up: dose 100 mg/kg; method in brief: as §1
Staphylococcus aureus [21] = experiment: In vitro antimicrobial activity against aerobic bacteria Staphylococcus aureus V135; format: functional
Mus musculus [22] = experiment: Peripheral plasma levels in mice after oral administration of 50 mg/kg dose for 1 hr; format: functional, organism-based; set-up: dose 50 mg/kg; method in brief: as §1
Streptococcus [23] = experiment: In vitro antimicrobial activity against aerobic bacteria Streptococcus D 2041; format: functional
Streptococcus pneumoniae [24] = experiment: In vivo effective dose against experimental infections in mice Streptococcus pneumoniae administered sc; format: functional
Streptococcus pneumoniae [25] = experiment: In vivo effective dose against experimental infections in mice Streptococcus pneumoniae park when administered orally; format: functional; settings: po
Streptococcus [26] = experiment: In vitro antimicrobial activity against aerobic bacteria Streptococcus D 8043; format: functional
Mus musculus [27] = experiment: Peripheral plasma levels in mice after oral administration of 100 mg/kg dose for 4 hr; format: functional, organism-based; set-up: dose 100 mg/kg; method in brief: as §1
Staphylococcus aureus [28] = experiment: In vitro antimicrobial activity against aerobic bacteria Staphylococcus aureus X400; format: functional
[29] = test system: Prevotella melaninogenica; experiment: In vitro antimicrobial activity against anaerobic bacteria bacteroides melaninogenicus 2736; format: functional
Bacteroides fragilis [30] = experiment: In vitro antimicrobial activity against anaerobic bacteria bacteroides fragilis 111; format: functional
Bacteroides fragilis [31] = experiment: In vitro antimicrobial activity against anaerobic bacteria bacteroides fragilis 1936B,; format: functional
Haemophilus influenzae [32] = experiment: In vitro antimicrobial activity against aerobic bacteria Haemophilus influenzae 76; format: functional
Mus musculus [33] = experiment: Peripheral plasma levels in mice after oral administration of 50 mg/kg dose for 4 hr; format: functional, organism-based; set-up: dose 50 mg/kg; method in brief: as §1
[34] = test system: Peptoniphilus asaccharolyticus; experiment: In vitro antimicrobial activity against anaerobic bacteria peptococcus asaccharolyticus 1302; format: functional
Clostridium septicum = experiment: In vitro antimicrobial activity against anaerobic bacteria clostridium septicum 1128; format: functional
[35] = test system: Peptostreptococcus anaerobius; experiment: In vitro antimicrobial activity against anaerobic bacteria eubacterium peptostreptococcus anaerobius 1428,; format: functional
Clostridioides difficile = experiment: In vitro antimicrobial activity against anaerobic bacteria Clostridium difficile 2994; format: functional
Staphylococcus aureus [36] = experiment: In vitro antimicrobial activity against aerobic bacteria Staphylococcus aureus V41; format: functional
[37] = test system: Fusobacterium necrophorum; experiment: In vitro antimicrobial activity against anaerobic bacteria usobacterium necrophorum 6054A; format: functional
Fusobacterium = experiment: In vitro antimicrobial activity against anaerobic bacteria fusobacterium symbiosum 1470; format: functional
Mus musculus [38] = experiment: Peripheral plasma levels in mice after oral administration of 100 mg/kg dose for 2 hr; format: functional, organism-based; set-up: dose 100 mg/kg; method in brief: as §1
Eikenella corrodens = experiment: In vitro antimicrobial activity against anaerobic bacteria bacteroides corrodens 1874; format: functional
[39] = test system: Staphylococcus epidermidis; experiment: In vitro antimicrobial activity against Staphylococcus epidermidis EPI1; format: functional
Haemophilus influenzae [40] = experiment: In vitro antimicrobial activity against Haemophilus influenzae.; format: functional
Staphylococcus aureus [41] = experiment: In vitro antimicrobial activity against aerobic bacteria Staphylococcus aureus V140,; format: functional
Phocaeicola vulgatus = experiment: In vitro antimicrobial activity against anaerobic bacteria bacteroides vulgatus 1211; format: functional
Enterococcus faecium = experiment: In vitro antimicrobial activity against Streptococcus faecium X66; format: functional, streptococcus fae-cium
[42] = test system: Haemophilus parainfluenzae; experiment: In vitro antimicrobial activity against aerobic bacteria Haemophilus parainfluenzae 9796; format: functional

In the case of `CC[C@H]1OC(=O)C[C@@H](O)[C@H](C)[C@@H](O[C@@H]2O[C@H](C)[C@@H](O)[C@H](N(C)C)[C@H]2O)[C@@H](CCOc2ccc(C(=O)c3ccccc3)cc2)C[C@@H](C)C(=O)/C=C/C(C)=C/[C@@H]1CO[C@@H]1O[C@H](C)[C@@H](O)[C@@H](OC)[C@H]1OC`, the MIC (Streptococcus [1]) is reported as 0.5 µg/mL (≈ 0.524 µM), the Concentration (Mus musculus [2]) is reported as 2.3 µg/mL and the MIC (Staphylococcus aureus [3]) is reported as 0.25 µg/mL (≈ 0.262 µM). The MIC [4] was less than 0.5 µg/mL, the MIC (Haemophilus influenzae [5]) was 32 µg/mL (≈ 33.5 µM) and the MIC (Haemophilus influenzae [6]) was 16 µg/mL (≈ 16.8 µM). The MIC (Chlamydia trachomatis) was greater than 2 µg/mL, the Concentration (Mus musculus [7]) was 0.4 µg/mL and the Concentration (Mus musculus [8]) was 0.1 µg/mL. For the same molecule, the MIC (Streptococcus [9]) was 1 µg/mL (≈ 1.05 µM), the MIC (Streptococcus pneumoniae [10]) was 128 µg/mL (≈ 134 µM) and the MIC (Cutibacterium acnes) was less than 0.5 µg/mL. For the same molecule, the MIC (Staphylococcus aureus [11]) was 0.25 µg/mL (≈ 0.262 µM), the MIC (Streptococcus [12]) was 1 µg/mL (≈ 1.05 µM) and the MIC [13] was less than 0.5 µg/mL. It also gave an MIC [14] of 4 µg/mL (≈ 4.19 µM), an MIC (Anaerococcus prevotii) of 2 µg/mL (≈ 2.1 µM) and an MIC (Clostridium perfringens) of less than 0.5 µg/mL. It also gave an MIC (Bacteroides fragilis [15]) of 2 µg/mL (≈ 2.1 µM), an MIC [16] of 0.12 µg/mL (≈ 0.126 µM) and an MIC [17] greater than 128 µg/mL. The Concentration (Mus musculus [18]) was 1.1 µg/mL, the Concentration (Mus musculus [19]) was 1.8 µg/mL and the MIC (Collinsella aerofaciens) was less than 0.5 µg/mL. The Concentration (Mus musculus [20]) was 1.3 µg/mL, the MIC (Staphylococcus aureus [21]) was 0.5 µg/mL (≈ 0.524 µM) and the Concentration (Mus musculus [22]) was 0.1 µg/mL. It also gave an MIC (Streptococcus [23]) of 0.5 µg/mL (≈ 0.524 µM), an ED50 (Streptococcus pneumoniae [24]) greater than 20 mg/kg and an ED50 (Streptococcus pneumoniae [25]) greater than 50 mg/kg. The MIC (Streptococcus [26]) was 0.25 µg/mL (≈ 0.262 µM), the Concentration (Mus musculus [27]) was 1.2 µg/mL and the MIC (Staphylococcus aureus [28]) was 0.25 µg/mL (≈ 0.262 µM). For the same molecule, the MIC [29] was 2 µg/mL (≈ 2.1 µM), the MIC (Bacteroides fragilis [30]) was 2 µg/mL (≈ 2.1 µM) and the MIC (Bacteroides fragilis [31]) was 4 µg/mL (≈ 4.19 µM). For the same molecule, the MIC (Haemophilus influenzae [32]) was 16 µg/mL (≈ 16.8 µM), the Concentration (Mus musculus [33]) was 0.8 µg/mL and the MIC [34] was less than 0.5 µg/mL. It also gave an MIC (Clostridium septicum) of less than 0.5 µg/mL, an MIC [35] of less than 0.5 µg/mL and an MIC (Clostridioides difficile) of less than 0.5 µg/mL. It also gave an MIC (Staphylococcus aureus [36]) of 0.25 µg/mL (≈ 0.262 µM), an MIC [37] of 4 µg/mL (≈ 4.19 µM) and an MIC (Fusobacterium) of 2 µg/mL (≈ 2.1 µM). It also gave a Concentration (Mus musculus [38]) of 2 µg/mL, an MIC (Eikenella corrodens) of 2 µg/mL (≈ 2.1 µM) and an MIC [39] of 0.25 µg/mL (≈ 0.262 µM). It also gave an MIC (Haemophilus influenzae [40]) of 16 µg/mL (≈ 16.8 µM), an MIC (Staphylococcus aureus [41]) of 0.5 µg/mL (≈ 0.524 µM) and an MIC (Phocaeicola vulgatus) of less than 0.5 µg/mL. For the same molecule, the MIC (Enterococcus faecium) was 0.25 µg/mL (≈ 0.262 µM) and the MIC [42] was 32 µg/mL (≈ 33.5 µM).

— ChEMBL document CHEMBL1124186, “Synthesis and evaluation of tylosin-related macrolides modified at the aldehyde function: a new series of orally effective antibiotics” (1988)
